b-catenin transl – beta-catenin nuclear translocation modulation; HeLa beta-catenin nuclear translocation, immunofluorescence imaging; 0.3% of 190,000 active; AID 1665; nuclear translocation activity, % at 5 µM;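 active means nuclear translocation activity above 50% at 5 µM, with a well cell count of 50 or more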;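 further: per-cell ratio of nuclear to cytoplasmic median beta-catenin stain intensity; plate controls were DMSO negative control for no effect and GSK-3 inhibitor IX positive control for full effect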
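Test system: human HeLa cells, native beta-catenin. Compound dosing: 5 µM primary single dose, 0.1% DMSO, 0.02–20 µM confirmation series. Incubation: compound exposure 24 h at 37°C. Detection: beta-catenin immunostaining with DAPI counterstain, 20x imaging, 6 fields/well. Read-out basis: Nuclear/cytoplasmic beta-catenin signal ratio, % activation.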
Ba/F3 V617F tox – loss of viability in JAK2V617F-driven Ba/F3 cells. AID 1446. Ba/F3 EpoR-JAK2V617F viability, ATP luminescence. 1.1% of 220,000 active. inhibition, % at 5.6 µM;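 active means inhibition above the campaign mean plus 3 SD over all tested compounds, cut at about 24% in these data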;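 further: cytokine-independent growth of Ba/F3 cells driven by EpoR plus mutant JAK2; 0% = DMSO-treated cells and 100% = JAK inhibitor I control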
APP transl inh – APP translation inhibition | SH-SY5Y APP 5'UTR-luciferase reporter, luminescence | inhibition, % at 2 µM | AID 1285 | 0.82% of 190,000 active;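 active means inhibition above a set limit, derived from the sample mean plus 3 SD, cut at about 45% in these data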
BaF3 parental – parental Ba/F3 viability inhibition as JAK2V617F counter-screen. CellTiter-Glo ATP luminescence. AID 1486. 1.1% of 220,000 active. inhibition, % at 5.6 µM;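 active means inhibition above a per-campaign cutoff, the mean inhibition of all tested compounds plus 3 SD, cut at about 27% in these data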;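 further: 0% = DMSO wells and 100% = JAK Inhibitor I control wells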
MT stabilize HCS – stabilizes microtubules in HeLa cells. HeLa tubulin immunostaining HCS, 24 h; share of cells brighter than vehicle mean+2SD. % tubulin-high responders, % at 10 µM. 0.83% of 200,000 active;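 active means plate Z-score above 3 for both tubulin-high and condensed-nucleus cell shares, with cell loss under 80%, at 10 µM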;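 further: anti alpha tubulin signal scored within the nucleus-defined area of each cell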
IEC-6 cytotox – IEC-6 cytotoxicity, counter-screen for KLF5 inhibitors | inhibition, % at 5 µM | 0.78% of 290,000 active | luminescence viability; in the data active means inhibition above about 22%;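 further: 0% = plate median of test compound wells and 100% = cytotoxic reference compound wells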
* = called active by the depositor. Hits are enriched below; roughly 2.2% of the tested compounds scored in any of these assays.

What do the screens show for `O=C(CN(c1cc(Cl)ccc1Cl)S(=O)(=O)c1ccccc1)N1CCOCC1`?
IEC-6 cytotox: 0

Results for Cc1ccc(/C=N/NC(=O)CSc2nc3ccccc3c(=O)n2-c2ccccc2)s1 ?
b-catenin transl: 0; Ba/F3 V617F tox: -5; APP transl inh: 1; BaF3 parental: 3; MT stabilize HCS: 9; IEC-6 cytotox: -8

What do the screens show for `O=S(=O)(c1ccc(Cl)c(Cl)c1)c1snnc1-c1ccccc1`?
b-catenin transl: 1; Ba/F3 V617F tox: 58*; APP transl inh: 95*; BaF3 parental: 42*; MT stabilize HCS: 5; IEC-6 cytotox: 2

How did Fc1ccc(-c2nnc(Cc3ccc(Cl)cc3)o2)cc1 do in these assays?
b-catenin transl: 0; Ba/F3 V617F tox: -4; BaF3 parental: -2; IEC-6 cytotox: 2

Results for Cc1ccc(/C=N/Nc2nncc(-c3ccccc3)n2)o1 ?
b-catenin transl: -3; Ba/F3 V617F tox: 0; APP transl inh: -25; BaF3 parental: 7; MT stabilize HCS: 5; IEC-6 cytotox: -2

Results for COc1cccc(/C=N/NC(=O)c2cc3cc([N+](=O)[O-])ccc3s2)c1O ?
b-catenin transl: -4; Ba/F3 V617F tox: -4; APP transl inh: 51*; BaF3 parental: 0; MT stabilize HCS: 5; IEC-6 cytotox: 4

What do the screens show for `Cc1cccc(CN2CCC(C(=O)Nc3ccc(-n4nc(C)cc4C)cc3)CC2)n1`?
IEC-6 cytotox: -2

How did Cc1cc(C)c2nc(Cl)c(C3NC(=O)c4ccccc4N3)cc2c1 (centres undefined) do in these assays?
b-catenin transl: -3; Ba/F3 V617F tox: -1; APP transl inh: -11; BaF3 parental: 5; MT stabilize HCS: 6; IEC-6 cytotox: 0

How did COc1ccccc1C(=O)N1CCN(c2cccc(C(F)(F)F)c2)CC1 do in these assays?
b-catenin transl: 88*; Ba/F3 V617F tox: 4; APP transl inh: 17; BaF3 parental: 15; MT stabilize HCS: 35*; IEC-6 cytotox: 6

Results for Cc1cc2c(cc1C)C(c1ccccc1F)CC(=O)N2 (centres undefined) ?
IEC-6 cytotox: 3

What do the screens show for `COc1ccc(/C=N/NC(=O)c2cccc(O)c2)cc1Cn1nc(C)c([N+](=O)[O-])c1C`?
b-catenin transl: 0; Ba/F3 V617F tox: 0; APP transl inh: 7; BaF3 parental: 5; MT stabilize HCS: 19*; IEC-6 cytotox: 3

Results for Cc1noc(C)c1COc1cccc(C(=O)Nc2ccc3c(c2)OCO3)c1 ?
b-catenin transl: 8; Ba/F3 V617F tox: -3; APP transl inh: -7; BaF3 parental: 1; MT stabilize HCS: 17*; IEC-6 cytotox: 8

How did COC(CNc1nc(SC)nc2sc3c(c12)CCN(C)C3)OC do in these assays?
IEC-6 cytotox: -2

What do the screens show for `CCCn1c2c(c(=N)c3c1CCC3)CCCC2`?
b-catenin transl: -2; Ba/F3 V617F tox: 65*; APP transl inh: -9; BaF3 parental: 65*; MT stabilize HCS: 2; IEC-6 cytotox: -1

Results for CC(=O)Nc1ccc(NC(=O)C(C)OC(=O)C2CC3C=CC2C3)cc1 (centres undefined) ?
b-catenin transl: -1; Ba/F3 V617F tox: 2; APP transl inh: 11; BaF3 parental: 57*; MT stabilize HCS: 6; IEC-6 cytotox: -6

How did O=C(N/N=C/c1ccc2c(c1)OCO2)c1cc(-c2ccncc2)nc2ccccc12 do in these assays?
b-catenin transl: 24; Ba/F3 V617F tox: 1; APP transl inh: 67*; BaF3 parental: 5; MT stabilize HCS: 21*; IEC-6 cytotox: -4

How did COc1ccc(NC(=O)c2cccc(NC(=O)c3ccccc3)c2)cc1 do in these assays?
IEC-6 cytotox: 9

What do the screens show for `CCOC(=O)c1ccccc1NC(=O)Cc1c(C(=O)O)n(C)c2ccccc12`?
IEC-6 cytotox: -4

What do the screens show for `O=C(Nc1ccc(F)cc1)/C(=C1/CCCCCN1)[N+](=O)[O-]`?
b-catenin transl: 1; Ba/F3 V617F tox: -6; BaF3 parental: 0; IEC-6 cytotox: -12

How did O=C(COC(=O)CNS(=O)(=O)c1ccc2ccccc2c1)Nc1ccccc1Sc1ccccc1 do in these assays?
b-catenin transl: -1; Ba/F3 V617F tox: -4; APP transl inh: -10; BaF3 parental: 1; MT stabilize HCS: 5; IEC-6 cytotox: 1

How did CCCCOC(=O)Cn1c(=O)c2c(nc(Br)n2Cc2ccccc2)n(C)c1=O do in these assays?
b-catenin transl: -6; Ba/F3 V617F tox: 2; APP transl inh: -3; BaF3 parental: 66*; MT stabilize HCS: 2; IEC-6 cytotox: 3

Bioassay records (PubChem BioAssay)
